Laboratory results as given in ChEMBL document CHEMBL1156534, “Hemopressin is an inverse agonist of CB1 cannabinoid receptors” (Proc Natl Acad Sci U S A, 2007).

Legend:
Format in all cases: functional, cell-based
[1] = molecular target: Mu-type opioid receptor (Homo sapiens) (UniProt P35372); experiment: Antagonist activity at mu opioid receptor expressed in HEK293 cells assessed as blockade of secreted alkaline phosphatase activity at 1 uM after 6 hrs relative to control
Method in brief: (§1)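 HEK-293 cells transiently co-transfected with pCRE-SeAP and a Flag-tagged receptor, 30,000 cells/well on poly-L-lysine. They were serum-starved 16–18 h, then exposed 6 h in serum-free medium to 10 μM forskolin (omitted for β2) plus the receptor agonist (100 nM), with or without peptide (1 μM). Heat-treated supernatant SeAP was read by CSPD chemiluminescence. Mean ± SEM, n = 6.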

[2] = molecular target: Beta-2 adrenergic receptor (Homo sapiens) (UniProt P07550); experiment: Antagonist activity at beta2 adrenergic receptor expressed in HEK293 cells assessed as blockade of secreted alkaline phosphatase activity at 1 uM after 6 hrs relative to control; method in brief: as §1
Chain of Beta-2 adrenergic receptor (Homo sapiens) (P07550 whole entry, looked up): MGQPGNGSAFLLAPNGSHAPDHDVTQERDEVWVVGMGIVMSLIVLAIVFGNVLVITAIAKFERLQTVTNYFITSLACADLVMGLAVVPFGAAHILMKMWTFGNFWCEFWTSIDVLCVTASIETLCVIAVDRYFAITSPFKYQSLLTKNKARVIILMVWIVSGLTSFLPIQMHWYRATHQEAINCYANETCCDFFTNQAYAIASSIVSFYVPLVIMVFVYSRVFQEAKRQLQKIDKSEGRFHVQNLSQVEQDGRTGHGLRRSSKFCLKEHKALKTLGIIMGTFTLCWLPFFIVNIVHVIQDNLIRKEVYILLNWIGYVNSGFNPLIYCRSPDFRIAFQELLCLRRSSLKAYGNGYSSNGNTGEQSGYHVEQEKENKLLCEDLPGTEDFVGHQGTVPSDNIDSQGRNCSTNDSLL

[3] = molecular target: Delta-type opioid receptor (Homo sapiens) (UniProt P41143); experiment: Antagonist activity at delta opioid receptor expressed in HEK293 cells assessed as blockade of secreted alkaline phosphatase activity at 1 uM after 6 hrs relative to control; method in brief: as §1
Chain of Delta-type opioid receptor (Homo sapiens) (P41143 whole entry): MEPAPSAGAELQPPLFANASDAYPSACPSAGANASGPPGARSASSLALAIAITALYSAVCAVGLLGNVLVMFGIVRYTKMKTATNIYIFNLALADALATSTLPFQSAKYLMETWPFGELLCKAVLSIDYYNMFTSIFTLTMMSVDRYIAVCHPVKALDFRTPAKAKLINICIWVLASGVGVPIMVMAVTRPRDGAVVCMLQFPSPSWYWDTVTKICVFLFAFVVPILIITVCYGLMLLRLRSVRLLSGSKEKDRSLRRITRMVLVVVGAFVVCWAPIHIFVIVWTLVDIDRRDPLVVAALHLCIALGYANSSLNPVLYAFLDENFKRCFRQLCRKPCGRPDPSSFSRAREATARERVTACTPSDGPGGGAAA

[4] = molecular target: Cannabinoid receptor 2 (Homo sapiens) (UniProt P34972); experiment: Antagonist activity at CB2 receptor expressed in HEK293 cells assessed as blockade of secreted alkaline phosphatase activity at 1 uM after 6 hrs relative to control
Chain of Cannabinoid receptor 2 (Homo sapiens) (P34972 whole entry): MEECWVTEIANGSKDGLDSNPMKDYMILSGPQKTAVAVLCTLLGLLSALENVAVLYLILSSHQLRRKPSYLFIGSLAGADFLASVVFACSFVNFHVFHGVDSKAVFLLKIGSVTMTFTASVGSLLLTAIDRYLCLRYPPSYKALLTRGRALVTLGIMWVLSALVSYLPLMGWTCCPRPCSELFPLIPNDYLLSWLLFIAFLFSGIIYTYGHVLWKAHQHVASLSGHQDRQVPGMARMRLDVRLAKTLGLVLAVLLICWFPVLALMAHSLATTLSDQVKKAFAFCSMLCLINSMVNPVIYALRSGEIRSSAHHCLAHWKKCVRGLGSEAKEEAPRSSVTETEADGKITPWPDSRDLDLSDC
Method in brief: (§2)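 HEK-293 cells transfected with 5 μg pCRE-SeAP plus 1 μg Flag-tagged CB₁ or CB₂ receptor, 30,000 cells/well, serum-starved 16–18 h. Stimulated 6 h in serum-free medium with 10 μM forskolin and 100 nM agonist, without or with 1 μM test peptide. Supernatant diluted in pH 7.2 buffer, heated 65°C 20 min, then CSPD chemiluminescence read. Mean ± SEM, n = 6.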

[5] = molecular target: Cannabinoid receptor 1 (Homo sapiens) (UniProt P21554); experiment: Antagonist activity at CB1 receptor expressed in HEK293 cells assessed as blockade of secreted alkaline phosphatase activity at 1 uM after 6 hrs relative to control; method in brief: as §2
Chain of Cannabinoid receptor 1 (Homo sapiens) (P21554 whole entry): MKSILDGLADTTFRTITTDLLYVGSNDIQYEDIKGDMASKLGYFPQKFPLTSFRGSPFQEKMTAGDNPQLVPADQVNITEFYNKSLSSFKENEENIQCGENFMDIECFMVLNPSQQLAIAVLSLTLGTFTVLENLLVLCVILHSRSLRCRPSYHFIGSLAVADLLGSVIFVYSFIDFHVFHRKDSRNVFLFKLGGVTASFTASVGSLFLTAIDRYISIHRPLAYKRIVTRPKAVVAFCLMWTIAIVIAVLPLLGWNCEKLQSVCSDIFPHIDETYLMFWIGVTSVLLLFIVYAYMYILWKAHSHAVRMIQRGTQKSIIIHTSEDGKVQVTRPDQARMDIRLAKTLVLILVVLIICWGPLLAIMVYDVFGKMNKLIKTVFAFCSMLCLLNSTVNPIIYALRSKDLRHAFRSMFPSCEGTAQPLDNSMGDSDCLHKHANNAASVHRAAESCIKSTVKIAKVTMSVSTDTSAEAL

[6] = molecular target: T1, Alpha-2A adrenergic receptor (Homo sapiens) (UniProt P08913); experiment: Antagonist activity at alpha2A adrenergic receptor expressed in HEK293 cells assessed as blockade of secreted alkaline phosphatase activity at 1 uM after 6 hrs relative to control; method in brief: as §1
T1 sequence (whole entry): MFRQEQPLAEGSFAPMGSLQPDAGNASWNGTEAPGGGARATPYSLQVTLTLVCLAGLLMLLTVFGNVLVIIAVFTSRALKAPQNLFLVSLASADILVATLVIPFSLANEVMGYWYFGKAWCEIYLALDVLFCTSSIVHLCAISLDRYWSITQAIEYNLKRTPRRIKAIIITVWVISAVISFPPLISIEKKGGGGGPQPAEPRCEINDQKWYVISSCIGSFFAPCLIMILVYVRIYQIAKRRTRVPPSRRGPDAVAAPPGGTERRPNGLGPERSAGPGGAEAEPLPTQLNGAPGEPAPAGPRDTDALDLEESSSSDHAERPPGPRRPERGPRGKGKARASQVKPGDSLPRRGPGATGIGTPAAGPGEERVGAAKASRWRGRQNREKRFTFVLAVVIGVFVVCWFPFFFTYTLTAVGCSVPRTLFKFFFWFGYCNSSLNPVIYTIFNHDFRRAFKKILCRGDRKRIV

Chain of Mu-type opioid receptor (Homo sapiens) (P35372 whole entry): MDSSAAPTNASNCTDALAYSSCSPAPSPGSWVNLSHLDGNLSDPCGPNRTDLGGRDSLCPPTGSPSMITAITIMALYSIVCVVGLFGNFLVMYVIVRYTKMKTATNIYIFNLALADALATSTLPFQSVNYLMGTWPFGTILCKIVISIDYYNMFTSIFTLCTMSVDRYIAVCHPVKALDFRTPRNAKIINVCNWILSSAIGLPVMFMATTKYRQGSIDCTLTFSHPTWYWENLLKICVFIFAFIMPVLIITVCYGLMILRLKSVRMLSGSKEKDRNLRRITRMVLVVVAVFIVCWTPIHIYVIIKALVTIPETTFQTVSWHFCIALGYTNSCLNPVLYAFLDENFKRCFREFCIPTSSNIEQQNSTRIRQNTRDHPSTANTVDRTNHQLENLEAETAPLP

With `Clc1cccc(Cl)c1NC1=NCCN1` the Activity [1] was 0.59.
`CC[C@H](C)[C@H](NC(=O)[C@H](Cc1ccc(O)cc1)NC(=O)[C@@H](NC(=O)[C@H](CCCNC(=N)N)NC(=O)[C@@H](N)CC(=O)O)C(C)C)C(=O)N[C@@H](Cc1cnc[nH]1)C(=O)N1CCC[C@H]1C(=O)N[C@@H](Cc1ccccc1)C(=O)O` gave an Activity [2] of 0.76 and an Activity [3] of 1.03.
With `CC(C)[C@H](NC(=O)[C@H](CCC(=O)O)NC(=O)[C@H](Cc1ccccc1)NC(=O)[C@H](C)NC(=O)[C@@H](N)Cc1ccc(O)cc1)C(=O)N[C@H](C(=O)NCC(=O)O)C(C)C` the Activity [4] was 0.64.
`C[C@@H](NC(=O)[C@@H](N)Cc1ccc(O)cc1)C(=O)NCC(=O)N(C)[C@@H](Cc1ccccc1)C(=O)NCCO` gave an Activity [5] of 0.68.
`CC(C)NCC(O)c1ccc(O)c(O)c1` (stereo unspecified) showed an Activity [6] of 1.26.
